This passage reports Ki results from PMC4672865 (Organic letters, 2015).

As a reminder, the Ki is the dissociation constant of the complex between target and ligand, obtained from inhibition or displacement. Read a low Ki as higher affinity.

For this assay, the target named is DNA polymerase β (pol β) (Homo sapiens, UniProt P06746). In words: X-ray crystal structure of ternary complex with DNA. It counts as biochemical. In a few lines: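 Standard gel assay of pol β: test compound at variable concentrations against a constant dTTP concentration. An observed rate is determined at each inhibitor concentration, rates are plotted against inhibitor concentration, and the data are fit to a hyperbolic decay curve to calculate Ki. Crystal structures are of ternary complexes of test compound with pol β and DNA.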

For the compound `Cc1cn([C@H]2C[C@H](O)[C@@H](COP(=O)(O)CP(=O)(O)NP(=O)(O)O)O2)c(=O)[nH]c1=O` [1a, (α,β)-CH2-(β,γ)-NH-dTTP], the Ki amounted to 2.7 µM. Under `Cc1cn([C@H]2C[C@H](O)[C@@H](COP(=O)(O)NP(=O)(O)CP(=O)(O)O)O2)c(=O)[nH]c1=O` [1b, (α,β)-NH-(β,γ)-CH2-dTTP] stands 23 µM.
